Each structure is given as a SMILES string. Bounds are passed on as bounds.

Test [1] has as its system Canis familiaris. The experiment in a line: In vivo antagonism of cisplatin-induced emesis in dog measured as percentage protection for twice the dose of 0.3 mg/kg in 2 dogs. The test is classed as functional, Canis lupus familiaris. In short, it runs like this:
(§1)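 Nonfasted mature male or female beagles were dosed sc twice, 30 min before and 120 min after cisplatin (3 mg/kg iv; 3 mg/mL in warm 0.9% saline, used immediately). Emesis was observed up to 5 h; events within 2 min counted as one episode. Results were given as mean emetic episodes and % protection versus a dynamic control (historical and concurrent saline means pooled). t test versus saline.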

For test [2], the target named is D(2) dopamine receptor (Canis lupus familiaris) (UniProt Q9GJU1). The experiment in a line: In vivo antagonism activity against dopamine D2 receptor was measured as emesis in dog when administered subcutaneously. Type of test: functional, organism-based.
A further test addresses D(2) dopamine receptor (Rattus norvegicus, UniProt P61169). Kind of test: In vitro antagonistic activity against Dopamine receptor D2 was evaluated for the inhibition of [3H]spiperone binding. In short, it runs like this: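 Rat striatal membranes were prepared by differential centrifugation in 50 mM Tris pH 7.4 at 4 °C. Membrane protein (10 mg) was incubated 15 min at 37 °C with 0.1 nM [3H]spiperone and varying competitor concentrations. Buffer: 50 mM Tris HCl pH 7.5, 0.1% ascorbic acid, pargyline, 120 mM NaCl, 5 mM KCl, 2 mM CaCl2, 1 mM MgCl2. (+)-Butaclamol defined nonspecific binding. Bound ligand was collected by filtration and scintillation counted. IC50 by log-logit regression.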

The test system of test [3] is Canis familiaris. The experiment in a line: In vivo antagonism of cisplatin-induced emesis in dog measured as emetic episodes, twice the dose of 0.3 mg/kg in 2 dogs. Type of test: functional, Canis lupus familiaris. In short, it runs like this:
as §1

The subject of test [4] is Mustela putorius furo. Kind of test: In vivo antagonism of cisplatin-induced emesis in ferret measured as emetic episodes, twice the dose of 3 mg/kg and in 3 ferrets. The test is classed as functional. Put shortly:
(§2)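 Nonfasted castrated male Fitch ferrets (1–1.5 kg) had jugular catheters implanted ≥48 h earlier under anesthesia. Compounds or saline were given iv twice, 5 min before and 90 min after cisplatin (12 mg/kg iv; 12 mg/mL in warm 0.9% saline). Emesis was observed up to 4 h; events within 1 min counted as one episode. Results were given as mean emetic episodes and % protection versus a pooled historical/concurrent control. t test versus saline.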

Test [5] concerns Mustela putorius furo. Kind of test: In vivo antagonism of cisplatin-induced emesis in ferret measured as emetic episodes, twice the dose of 0. 3 mg/kg and in 3 ferrets. The test is classed as functional. Put shortly: as §2
Test [6] relates to Mustela putorius furo. Kind of test: In vivo antagonism of cisplatin-induced emesis in ferret measured as percentage protection for twice the dose of 3 mg/kg and in 3 ferrets. The test is classed as functional. Put shortly: as §2
The target of test [7] is D(2) dopamine receptor (Rattus norvegicus) (UniProt P61169). Kind of test: In vivo antagonism activity against D2 receptor was measured as stereotypy in rat when administered subcutaneously. Type of test: functional, organism-based. In short, it runs like this: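 Male Long Evans rats (275 g) were dosed sc in dilute aqueous HCl (pH 4.5-5.5) 30 min before apomorphine (1 mg/kg sc).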

Test [8] has the same target. The experiment in a line: In vivo antagonistic activity against dopamine D2 receptor was measured as catalepsy in rat when administered subcutaneously. The test is classed as functional, organism-based. Put shortly: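 Male Long Evans rats (275 g) received graded sc doses in dilute aqueous HCl (pH 4.5-5.5). They were observed 180 min for catalepsy, scored when the animal stayed stationary ≥15 s on a four-cork template.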

Test [9] deals with Mustela putorius furo. The experiment in a line: In vivo antagonism of cisplatin-induced emesis in ferret measured as percentage protection for twice the dose of 3 mg/kg.
Test [10] relates to Canis familiaris. Kind of test: In vivo antagonism of cisplatin-induced emesis in dog measured as emetic episodes, twice the dose of 1 mg/kg in 2 dogs. The test is classed as functional, Canis lupus familiaris. The settings on record: 1 mg/kg. In short, it runs like this:
as §1

Test [11] relates to Canis familiaris. The experiment in a line: In vivo antagonism of cisplatin-induced emesis in dog measured as percentage protection for twice the dose of 1 mg/kg in 2 dogs. The test is classed as functional, Canis lupus familiaris. Put shortly: as §1
Test [12] relates to Mustela putorius furo. Kind of test: in vivo antagonism of cisplatin-induced emesis in ferret measured as emetic episodes, twice the dose of 0.3 mg/kg and in 3 ferrets. Type of test: functional. Put shortly: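 Nonfasted castrated male Fitch ferrets (1–1.5 kg) carried jugular vein catheters implanted at least 48 h earlier under general anesthesia. Test compound or saline was given iv twice, 5 min before and 90 min after cisplatin (12 mg/kg iv; 12 mg/mL in warm saline). Emesis was watched for 4 h, with events within 1 min counted as one episode. % protection is relative to a pooled historical-plus-concurrent control, with t test versus saline.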

Test [13] has as its system Mustela putorius furo. Kind of test: In vivo antagonism of cisplatin-induced emesis in ferret measured as emetic episodes, twice the dose of 0.3 mg/kg and in 3 ferrets. Type of test: functional. The settings on record: in the assay text read “in 2 ferrets” for “in 3 ferrets”. In short, it runs like this: as §2
In test [14] the test system is Mustela putorius furo. The experiment in a line: In vivo antagonism of cisplatin-induced emesis in ferret measured as emetic episodes, twice the dose of 1 mg/kg and in 3 ferrets. Type of test: functional. Put shortly:
as §2

Test [15] has as its system Mustela putorius furo. The experiment in a line: In vivo antagonism of cisplatin-induced emesis in ferret measured as percentage protection for twice the dose of 1 mg/kg and in 3 ferrets. The test is classed as functional. The following applies: 1 mg/kg. In short, it runs like this:
as §2

Test [16] concerns Canis familiaris. The experiment in a line: In vivo antagonism of cisplatin-induced emesis in dog measured as emetic episodes, twice the dose of 3 mg/kg in 2 dogs. Type of test: functional, Canis lupus familiaris. In short, it runs like this: as §1
Test [17] concerns Canis familiaris. Kind of test: In vivo antagonism of cisplatin-induced emesis in dog measured as percentage protection for twice the dose of 3 mg/kg in 2 dogs. The test is classed as functional, Canis lupus familiaris. In short, it runs like this:
as §1

Test [18] deals with Canis familiaris. The experiment in a line: Antagonism of cisplatin-induced emesis in dog measured as emetic episodes, twice the dose of 1 mg/kg in 2 dogs.(in vivo). Type of test: functional, Canis lupus familiaris. Put shortly:
as §1

The subject of test [19] is Canis familiaris. Kind of test: Antagonism of cisplatin-induced emesis in dog measured as emetic episodes, twice the dose of 0.3 mg/kg in 2 dogs.(in vivo). The test is classed as functional, Canis lupus familiaris. Put shortly:
as §1

Test [20] relates to Canis familiaris. Kind of test: in vivo antagonism of cisplatin-induced emesis in dog measured as emetic episodes, twice the dose of 0.3 mg/kg in 2 dogs. Type of test: functional, Canis lupus familiaris.

Chain of D(2) dopamine receptor (Canis lupus familiaris) (Q9GJU1 whole entry): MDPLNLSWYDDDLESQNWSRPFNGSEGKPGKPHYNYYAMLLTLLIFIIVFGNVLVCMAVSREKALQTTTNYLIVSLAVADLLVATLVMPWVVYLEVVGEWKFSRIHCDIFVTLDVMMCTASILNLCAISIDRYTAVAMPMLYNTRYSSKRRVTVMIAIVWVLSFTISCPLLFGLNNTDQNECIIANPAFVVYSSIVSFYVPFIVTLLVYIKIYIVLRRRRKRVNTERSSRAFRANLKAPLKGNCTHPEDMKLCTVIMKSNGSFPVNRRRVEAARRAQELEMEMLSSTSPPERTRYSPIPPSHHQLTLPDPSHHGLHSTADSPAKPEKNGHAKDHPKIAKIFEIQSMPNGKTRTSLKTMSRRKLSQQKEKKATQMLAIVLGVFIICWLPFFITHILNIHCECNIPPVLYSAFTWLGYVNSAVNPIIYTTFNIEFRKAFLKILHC
Chain of D(2) dopamine receptor (Rattus norvegicus) (P61169 whole entry): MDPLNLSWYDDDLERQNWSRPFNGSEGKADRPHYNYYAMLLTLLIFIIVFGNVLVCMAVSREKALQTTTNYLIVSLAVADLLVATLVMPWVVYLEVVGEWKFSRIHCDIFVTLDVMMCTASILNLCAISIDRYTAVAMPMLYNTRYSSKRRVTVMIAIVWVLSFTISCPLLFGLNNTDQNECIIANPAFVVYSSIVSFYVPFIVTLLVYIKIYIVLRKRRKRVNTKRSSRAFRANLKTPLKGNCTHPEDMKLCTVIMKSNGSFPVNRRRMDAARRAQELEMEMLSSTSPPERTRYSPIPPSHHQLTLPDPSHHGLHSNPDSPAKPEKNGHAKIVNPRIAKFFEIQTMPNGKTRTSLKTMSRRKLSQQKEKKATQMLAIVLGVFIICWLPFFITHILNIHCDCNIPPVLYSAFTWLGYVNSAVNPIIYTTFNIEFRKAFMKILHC
Chain of D(2) dopamine receptor (P61169 whole entry): as above

The ED50 is the dose that gives a 50% effect, or the effect in half of the subjects. By IC50 is commonly meant the midpoint of a concentration-inhibition curve. Higher therefore signals lower potency. In the case of `CCN(CC)CCN1C(=O)c2cc(Cl)c(NC=O)cc2OC(C)=C1C`, the Protection came to 25% in the test on Canis familiaris [1], 100% in the test on Mustela putorius furo [6] and 32% with Mustela putorius furo [9]. The ED50 in [2] is above 3 mg/kg; in test [7], above 40 mg/kg; in [8], above 40 mg/kg. At D(2) dopamine receptor, this molecule registered an IC50 above 1000 nM. The Emetic episodes in the test on Canis familiaris [3] came out at 9.5; in the test with Mustela putorius furo [4], 0; in the test on Mustela putorius furo [5] it was 4.7.
Consider `CCN(CC)CCNC(=O)c1cc(Cl)c(N)cc1OC[C@@H](C)O` (stereo in doubt; 8e), for which the Protection is on record as 45% with Canis familiaris [1] (0.3 mg/kg), 92% in the test on Canis familiaris [11] (1 mg/kg), 18% in the test on Mustela putorius furo [13] and 73% in the test on Mustela putorius furo [15]. The molecule further had an IC50 on D(2) dopamine receptor above 1000 nM. The Emetic episodes in the test on Canis familiaris [3] (0.3 mg/kg) turned out to be 6.5; in the test on Canis familiaris [10], 1; in the test on Mustela putorius furo [12] it was 6; with Mustela putorius furo [14] (1 mg/kg), 2.
As for `CCN(CC)CCNC(=O)c1cc(Cl)c(N)cc1OCC1COC(C)(C)O1` (configuration not stated), the figures for the ED50 in test [2], in [7] and in test [8] were above 3 mg/kg, above 40 mg/kg and above 40 mg/kg, respectively. For the same molecule, the figures for the Emetic episodes in the test with Canis familiaris [16] and in the test on Mustela putorius furo [4] were 4 and 2, respectively. This molecule also came in with an IC50 at D(2) dopamine receptor above 1000 nM. The Protection came out at 68% with Canis familiaris [17] and 72% with Mustela putorius furo [6].
For `CCN(CC)CCNC(=O)c1cc(Cl)c(N)cc1OCCC(C)OC` (configuration not stated), the Protection is 28% in the test on Canis familiaris [1], 88% with Canis familiaris [11], 42% in the test with Mustela putorius furo [14] and 82% in the test with Mustela putorius furo [6]. Besides, the ED50 in [2] was above 3 mg/kg; in [7] it was above 40 mg/kg; in test [8], above 40 mg/kg. For the same molecule, the IC50 on D(2) dopamine receptor is above 1000 nM. In addition, the Emetic episodes is on record as 1.5 in the test on Canis familiaris [18], 1.3 in the test on Mustela putorius furo [4], 4.3 with Mustela putorius furo [14] and 8.5 with Canis familiaris [19].
For the molecule `CCN(CC)CCNC(=O)c1cc(Cl)c(N)cc1OCC(=O)Cc1ccccc1`, the Protection in the test with Canis familiaris [1] is 0%; with Mustela putorius furo [6] it was 100%. In addition, the ED50 was above 3 mg/kg in [2], above 40 mg/kg in [7] and above 40 mg/kg in test [8]. Further, the IC50 at D(2) dopamine receptor was above 1000 nM. The Emetic episodes in the test on Canis familiaris [20] was determined as 13; with Mustela putorius furo [4], 0.

The values are drawn from ChEMBL document CHEMBL1124174, “Substituted benzamides. 1. Potential nondopaminergic antagonists of chemotherapy-induced nausea and emesis” (J Med Chem, 1988).
